{"source": "ChEMBL document CHEMBL1140750", "about": "“Dynamic combinatorial mass spectrometry leads to metallo-beta-lactamase inhibitors” (J Med Chem, 2008)", "key": {"[1]": {"test": "Inhibition of Bacillus cereus metallo-beta-lactamase BcII by dynamic combinatorial mass spectrometry", "how_it_was_run": "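BcII enzyme was preincubated with inhibitor at room temperature in 20 mM HEPES pH 7.0 with 20 µg/mL BSA; inhibitors came from 10 mM DMSO stocks. Imipenem substrate was then added at 20–200 µM, with at least two inhibitor concentrations plus a no-inhibitor control. Hydrolysis was followed by absorbance at 300 or 482 nm at 30 °C. Ki was derived from initial rates by Hanes linearization.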"}, "[2]": {"test": "Inhibition of metallo-beta-lactamase IMP1"}}, "data": [{"molecule": "CC(=O)Nc1ccc(C(=O)N[C@H](CS)C(=O)O)cc1", "values": [{"measurement": "Ki", "setting": "[1]", "value": 13.5, "unit": "µM"}]}, {"molecule": "CC(C)(C)c1ccc(C(=O)N[C@H](CS)C(=O)O)cc1", "values": [{"measurement": "Ki", "setting": "[1]", "value": 8.4, "unit": "µM"}]}, {"molecule": "O=C(O)C(S)C(S)C(=O)O", "note": "(stereo not given)", "values": [{"measurement": "Ki", "setting": "[1]", "value": 125, "unit": "µM"}]}, {"molecule": "O=C(NC(CS)C(=O)O)c1ccccc1", "note": "(single isomer, unassigned; 9a)", "values": [{"measurement": "Ki", "setting": "[1]", "value": 28, "unit": "µM"}]}, {"molecule": "O=C(NC(CS)C(=O)O)c1ccccc1", "note": "(single isomer, unassigned; 9b)", "values": [{"measurement": "Ki", "setting": "[1]", "value": 0.74, "unit": "µM"}]}, {"molecule": "O=C(Cc1ccccc1)NC(CS)C(=O)O", "note": "(single isomer, unassigned; 9c)", "values": [{"measurement": "Ki", "setting": "[1]", "value": 154, "unit": "µM"}]}, {"molecule": "O=C(Cc1ccccc1)NC(CS)C(=O)O", "note": "(single isomer, unassigned; 9d)", "values": [{"measurement": "Ki", "setting": "[1]", "value": 53, "unit": "µM"}]}, {"molecule": "O=C(CCc1ccccc1)NC(CS)C(=O)O", "note": "(single isomer, unassigned; 9e)", "values": [{"measurement": "Ki", "setting": "[1]", "value": 44, "unit": "µM"}]}, {"molecule": "O=C(CCc1ccccc1)NC(CS)C(=O)O", "note": "(single isomer, unassigned; 9f)", "values": [{"measurement": "Ki", "setting": "[1]", "value": 73, "unit": "µM"}]}, {"molecule": "O=C(O)CCS", "note": "[MERCAPTOPROPIONIC ACID]", "values": [{"measurement": "IC50", "setting": "[2]", "value": 170, "unit": "µM"}]}]}
